What was measured:
Assay type in all cases: functional, cell-based
HL-60 = test: Cytotoxicity against human HL60 cells after 72 hrs by MTT assay; conditions: HL-60, 72 h
Summary of the method: (§1)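 Cells grown in MEM with 10% fetal calf serum, penicillin and streptomycin at 37 °C, 5% CO2. Exponentially growing cells seeded in quadruplicate at 5 × 10³ per well and left 24 h before compounds (DMSO stocks) were added. After 72 h exposure, MTT added for 4 h at 37 °C, formazan dissolved in DMSO, read at 570 nm. IC50 read graphically from dose–response curves.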

[1] = Cytotoxicity against human ECA109 cells after 72 hrs by MTT assay; conditions: ECa-109, 72 h; summary of the method: as §1
K562 = test: Cytotoxicity against human K562 cells after 72 hrs by MTT assay; conditions: K562, 72 h; summary of the method: as §1
CNE = test: Cytotoxicity against human CNE cells after 72 hrs by MTT assay; summary of the method: as §1
HeLa = test: Cytotoxicity against human HeLa cells after 72 hrs by MTT assay; summary of the method: as §1
[2] = Cytotoxicity against human LS 174T cells after 72 hrs by MTT assay; conditions: LS174T; summary of the method: as §1
[3] = Cytotoxicity against human Bel7404 cells after 72 hrs by MTT assay; conditions: BEL-7404, 72 h; summary of the method: as §1
PC-3 = test: Cytotoxicity against human PC3 cells after 72 hrs by MTT assay; conditions: PC-3, 72 h; summary of the method: as §1
A549 = test: Cytotoxicity against human A549 cells after 72 hrs by MTT assay; conditions: A549, 72 h; summary of the method: as §1
KB = test: Cytotoxicity against human KB cells after 72 hrs by MTT assay; summary of the method: as §1
BGC-823 = test: Cytotoxicity against human BGC823 cells after 72 hrs by MTT assay; conditions: BGC-823, 72 h; summary of the method: as §1
[4] = Cytotoxicity against human HO8910 cells after 72 hrs by MTT assay; conditions: HO-8910, 72 h; summary of the method: as §1

| Compound | IC50 (HL-60) [µM] | IC50 [1] [µM] | IC50 (K562) [µM] | IC50 (CNE) [µM] | IC50 (HeLa) [µM] | IC50 [2] [µM] | IC50 [3] [µM] | IC50 (PC-3) [µM] | IC50 (A549) [µM] | IC50 (KB) [µM] | IC50 (BGC-823) [µM] | IC50 [4] [µM] |
| --- | --- | --- | --- | --- | --- | --- | --- | --- | --- | --- | --- | --- |
| Cc1ccc(NC(=O)COC(=O)/C=C/c2ccc(O)c(O)c2)cc1 | 92.6 | > 200 | > 200 | > 200 | > 200 | 145 | > 200 | > 200 |  |  |  |  |
| O=C(COC(=O)/C=C/c1ccc(O)c(O)c1)NN1CCOCC1 | > 200 | > 200 | 56.8 | > 200 | > 200 | > 200 | > 200 | > 200 |  |  |  |  |
| O=C(/C=C/c1ccc(O)c(O)c1)NCCc1c[nH]c2ccccc12 | 124 | > 200 | > 200 | > 200 | 2.7 | 8.4 | > 200 | > 200 | > 200 | 85.7 | > 200 | > 200 |
| COCOc1ccc(/C=C/C(=O)N2CCN(Cc3ccc(Cl)c(Cl)c3)CC2)cc1OCOC | 31 | 7.4 | 19.3 | > 200 | 29.1 | 139 | > 200 | 7.4 | 107 | 3.7 | 64.4 | 69.7 |
| COCOc1cc(/C=C/C(=O)OCC(=O)Nc2ccc(Cl)cc2)ccc1OCc1ccccc1 | > 200 | > 200 | > 200 | > 200 | > 200 | > 200 | > 200 | > 200 |  |  |  |  |
| COc1ccc(/C=C/C(=O)OCC(=O)Nc2ccc(Cl)cc2)cc1OC | 31.9 | 81.9 | 60.2 | > 200 | 45.4 | > 200 | 120 | > 200 |  |  |  |  |
| COc1ccc(/C=C/C(=O)OCC(=O)NCc2ccco2)cc1OC | 92.5 | > 200 | 0.8 | > 200 | > 200 | > 200 | > 200 | > 200 |  |  |  |  |
| CCOc1ccc(COc2c(OC)cc(/C=C/C(=O)OCC(=O)Nc3ccccc3)cc2OC)cc1 | > 200 | > 200 | > 200 | > 200 | > 200 | > 200 | > 200 | > 200 |  |  |  |  |
| COc1cc(/C=C/C(=O)OCC(=O)Nc2ccc(Cl)cc2)cc(OC)c1OCc1ccc(Cl)c(Cl)c1 | 73.9 | > 200 | > 200 | > 200 | > 200 | 72.4 | > 200 | > 200 |  |  |  |  |
| COCOc1ccc(/C=C/C(=O)NCCN2CCOCC2)cc1OCOC | > 200 | > 200 | > 200 | > 200 | > 200 | > 200 | > 200 | > 200 | > 200 | > 200 | > 200 | > 200 |
| O=C(COC(=O)/C=C/c1ccc(O)c(O)c1)Nc1ccc(Cl)cc1 | 8.1 | 175 | 99.4 | 89.6 | 195 | 108 | > 200 | 160 |  |  |  |  |
| COc1ccc(/C=C/C(=O)N2CCN(Cc3ccc(Cl)c(Cl)c3)CC2)cc1OC | 140 | > 200 | 70.8 | > 200 | 76.6 | > 200 | 85.7 | > 200 | > 200 | 69.2 | > 200 | 121 |
| COc1ccc(NC(=O)COC(=O)/C=C/c2ccc(O)c(O)c2)cc1 | 72.1 | 190 | 79.1 | > 200 | > 200 | 124 | > 200 | 172 |  |  |  |  |
| COCOc1cc(/C=C/C(=O)OCC(=O)NCc2ccco2)ccc1OCc1ccccc1 | 82.2 | > 200 | 0.3 | > 200 | > 200 | > 200 | > 200 | > 200 |  |  |  |  |
| COCOc1cc(/C=C/C(=O)OCC(=O)Nc2ccc(OC)cc2)ccc1OCc1ccccc1 | > 200 | > 200 | > 200 | > 200 | 155 | > 200 | 133 | > 200 |  |  |  |  |
